Data from ChEMBL document CHEMBL3407352, “Identification of anthranilamide derivatives as potential factor Xa inhibitors: drug design, synthesis and biological evaluation” (Eur J Med Chem, 2015).

How the values were obtained:
[1] = molecular target: Coagulation factor X (Homo sapiens, UniProt P00742); assay: Inhibition of human factor 10a using acromogenic substrate S-2222 preincubated for 30 mins before substrate addition measured after 20 mins by spectrophotometry
[2] = molecular target: Prothrombin (Homo sapiens, UniProt P00734); assay: Inhibition of human thrombin using acromogenic substrate S-2238 preincubated for 30 mins before substrate addition measured after 20 mins by spectrophotometry
Outline: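 Compounds prepared at 10 mM, serially diluted to twelve concentrations in 50 mM Tris-Cl, 100 mM NaCl, 0.1% BSA, pH 7.4; mixed with enzyme (final: human fXa 0.003 U/mL; human thrombin 0.125 U/mL), incubated 30 min at 37 °C. Reaction started with chromogenic substrate (fXa: S-2222; thrombin: S-2238), monitored continuously 20 min at 405 nm; IC50 from mean of duplicates.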

[3] = Anticoagulant activity in plasma (unknown origin) assessed as concentration required to double the time for fibrin formation; format: functional
Outline: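 Clotting times in plasma on automatic coagulometer per manufacturer's instructions; increasing inhibitor concentrations or solvent added to plasma, incubated 3 min at 37 °C, clotting times compared with appropriate control plasma.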

Coagulation factor X, sequence (P00742 41-179 limits assumed): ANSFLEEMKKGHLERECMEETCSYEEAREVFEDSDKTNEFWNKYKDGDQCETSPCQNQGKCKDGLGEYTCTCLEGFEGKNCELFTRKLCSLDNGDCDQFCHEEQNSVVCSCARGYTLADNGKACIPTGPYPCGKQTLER
Coagulation factor X, sequence (P00742 235-488 limits assumed): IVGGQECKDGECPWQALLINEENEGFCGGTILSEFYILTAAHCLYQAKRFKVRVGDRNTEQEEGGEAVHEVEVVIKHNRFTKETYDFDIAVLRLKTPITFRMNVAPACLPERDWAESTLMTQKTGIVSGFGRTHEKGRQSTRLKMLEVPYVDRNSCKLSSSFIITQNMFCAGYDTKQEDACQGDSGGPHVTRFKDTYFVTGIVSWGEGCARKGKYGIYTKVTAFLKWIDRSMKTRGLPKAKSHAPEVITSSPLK

| SMILES | IC50 [1] | also measured |
| --- | --- | --- |
| C[C@@H](C(=O)N1CCOCC1)N1CC[C@H](NS(=O)(=O)C2=Nc3ccc(Cl)cc3C2)C1=O | – | Ki [1]: 90 nM |
| COc1ccc(NC(=O)C(=O)Nc2cccc(Cl)c2)c(C(=O)Nc2ccc(N3CCOCC3=O)cc2)c1 | 621 nM | – |
| COc1ccc(NC(=O)C(=O)Nc2ccccc2)c(C(=O)Nc2ccc(N3CCOCC3=O)cc2)c1 | 1120 nM | – |
| COc1ccc(NC(=O)c2ccc(C(=N)N(C)C)cc2)c(C(=O)Nc2ccc(Cl)cn2)c1 [BETRIXABAN] | – | IC50 [2]: 18000 nM; Activity [3]: 2.4 µM |
| COc1ccc(NC(=O)C(=O)Nc2ccc(F)cc2)c(C(=O)Nc2ccc(N3CCOCC3=O)cc2)c1 | 678 nM | – |
| COc1ccc(NC(=O)C(=O)Nc2ccccc2OC)c(C(=O)Nc2ccc(N3CCOCC3=O)cc2)c1 | 828 nM | – |
| COc1ccc(NC(=O)C(=O)Nc2ccccc2Cl)c(C(=O)Nc2ccc(N3CCOCC3=O)cc2)c1 | 798 nM | – |

Second part, led by results:

| IC50 [1] | SMILES | also measured |
| --- | --- | --- |
| 298 nM | COc1ccc(NC(=O)C(=O)Nc2ccc(Cl)cn2)c(C(=O)Nc2ccc(N3CCOCC3=O)cc2)c1 | – |
| 452 nM | COc1ccc(NC(=O)C(=O)Nc2ccc(Cl)cc2)c(C(=O)Nc2ccc(N3CCOCC3=O)cc2)c1 | – |
| 378 nM | COc1cccc(C(=O)Nc2ccc(OC)cc2C(=O)Nc2ccc(N3CCCCC3=O)cc2)c1 | – |
| 612 nM | COc1ccc(NC(=O)C(=O)Nc2ccc(OC)cc2C(=O)Nc2ccc(N3CCOCC3=O)cc2)cc1 | – |
| 23 nM | COc1ccc(NC(=O)c2ccc(Cl)cc2)c(C(=O)Nc2ccc(N3CCCCC3=O)cc2)c1 | IC50 [2]: 48000 nM; Activity [3]: 8.7 µM |
| 27 nM | CN1CCC2N=C(C(=O)N[C@@H]3CCCC[C@@H]3CNC(=O)c3ccc(Cl)s3)SC2C1 (stereo partly drawn) | – |
| 521 nM | COc1ccc(NC(=O)c2ccccc2)c(C(=O)Nc2ccc(N3CCCCC3=O)cc2)c1 | – |
| 183 nM | COc1ccc(NC(=O)c2cccc(Cl)c2)c(C(=O)Nc2ccc(N3CCCCC3=O)cc2)c1 | – |
